Measured values collected from several papers.
Lines come from different studies, so protocols differ.
Cell line: HEL
Effect on: cell growth or viability

CCOP(=O)(OCC)[C@@H]1C[C@@H](n2cc(Cn3ccc(NC(C)=O)nc3=O)nn2)ON1C (racemic) — CC50 (72 h): > 100 µM
O=c1[nH]c(=O)c2ncn(CC(CO)OCP(=O)(O)O)c2[nH]1 (racemic) — CC50 (72 h): ≥ 300 µM
CCOP(=O)(OCC)[C@@H]1C[C@@H](n2cc(Cn3ccc(=O)[nH]c3=O)nn2)ON1C (racemic) — CC50 (72 h): > 100 µM
CCCCCCCCCCCCCCCCOCCCOP(=O)(O)COCCn1cnc2c(=O)[nH]c(=O)[nH]c21 — CC50 (72 h): 10 µM
C[C@H](NC(=O)[C@@]1(Cc2ccccc2)CCN1C(=O)OCc1ccccc1)C(=O)N(C)C — CC50 (72 h): > 100 µM
Nc1nc2c(ncn2COCCO)c(=O)[nH]1 — CC50: 440 µM
C[C@H](NC(=O)[C@]1(Cc2ccccc2)CCN1C(=O)OCc1ccccc1)C(=O)NCc1ccccc1 — CC50 (72 h): 42 µM
CCOP(=O)(OCC)[C@@H]1C[C@H](n2cc(-c3nccn3C)nn2)ON1C — CC50 (72 h): > 100 µM
CC(C)CNC(=O)[C@H](C)NC(=O)[C@@]1(Cc2ccccc2)CCN1C(=O)OCc1ccccc1 — CC50 (72 h): > 100 µM
CCOP(=O)(OCC)[C@H]1C[C@@H](Cn2c(=O)n(C(=O)c3ccccc3)c(=O)c3ccccc32)ON1C — CC50: > 100 µM
